Measurements as given in ChEMBL document CHEMBL3085655, “4β-Methyl-5-(3-hydroxyphenyl)morphan opioid agonist and partial agonist derived from a 4β-methyl-5-(3-hydroxyphenyl)morphan pure antagonist” (J Med Chem, 2013).

Tests used:
[1] = target: T1, Kappa-type opioid receptor (Homo sapiens, UniProt P41145); experiment: Displacement of [3H]U-69593 from human kappa opioid receptor expressed in CHO cells; assay type: cell-based
Summary of the method: (§1)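 Competition radioligand binding at the human receptors, run at the Psychoactive Drug Screening Program. Radioligands were [3H]DAMGO (MOR), [3H]DADLE (DOR) and [3H]U69,593 (KOR). Radioligand Kd determined by homologous competition binding with the receptor-specific radioligand. Ki values reported.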

Mu-type opioid receptor [2] = target: T2, Mu-type opioid receptor (Homo sapiens, UniProt P35372); experiment: Displacement of [3H]DAMGO from human mu opioid receptor expressed in CHO cells; assay type: cell-based; summary of the method: as §1
Mu-type opioid receptor [3] = target: T2, Mu-type opioid receptor; experiment: Agonist activity at human mu opioid receptor expressed in CHO cells by [35S]GTPgammaS binding assay relative to DAMGO; assay type: functional, cell-based
Summary of the method: (§2)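 Membranes from CHO cells over-expressing the human receptor. Stimulated [35S]GTPγS binding measured with eight concentrations chosen to define both asymptotes of the concentration-response curve. EC50 and Emax calculated. Emax expressed as a percentage of the Emax of the standard agonist on the same plate: DAMGO (mu), DPDPE (delta), U50,488 (kappa). Mean ± SE of at least three experiments.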

Mu-type opioid receptor [4] = target: T2, Mu-type opioid receptor; experiment: Agonist activity at human mu opioid receptor expressed in CHO cells by [35S]GTPgammaS binding assay; assay type: functional, cell-based; summary of the method: as §2
[5] = target: T3, Delta-type opioid receptor (Homo sapiens, UniProt P41143); experiment: Displacement of [3H]DADLE from human delta opioid receptor expressed in CHO cells; assay type: cell-based
Summary of the method: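 Competition radioligand binding at the human receptors, run at the Psychoactive Drug Screening Program. Radioligand Kd determined by homologous competition binding with the receptor-specific radioligand. Ki values reported.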

[6] = target: T1, Kappa-type opioid receptor; experiment: Agonist activity at human kappa opioid receptor expressed in CHO cells by [35S]GTPgammaS binding assay relative to U50,488; assay type: functional, cell-based; summary of the method: as §2
[7] = target: T1, Kappa-type opioid receptor; experiment: Agonist activity at human kappa opioid receptor expressed in CHO cells by [35S]GTPgammaS binding assay; assay type: functional, cell-based; summary of the method: as §2
[8] = target: T3, Delta-type opioid receptor; experiment: Agonist activity at human delta opioid receptor expressed in CHO cells by [35S]GTPgammaS binding assay relative to DPDPE; assay type: functional, cell-based; summary of the method: as §2
[9] = target: T3, Delta-type opioid receptor; experiment: Agonist activity at human delta opioid receptor expressed in CHO cells by [35S]GTPgammaS binding assay; assay type: functional, cell-based; summary of the method: as §2
[10] = target: T3, Delta-type opioid receptor; experiment: Intrinsic agonist activity at human delta opioid receptor expressed in CHO cells by [35S]GTPgammaS binding assay; assay type: functional, cell-based
[11] = target: T1, Kappa-type opioid receptor; experiment: Antagonist activity at human kappa opioid receptor expressed in CHO cells by [35S]GTPgammaS binding assay; assay type: functional, cell-based
Summary of the method: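 Inhibition of [35S]GTPγS binding stimulated by the selective agonist in CHO cells over-expressing the human receptor. Agonists were DPDPE (delta) and U69,593 (kappa). Agonist dose-response curves run with and without a single concentration of test compound. Ke = [L]/(DR−1), where DR is the ratio of agonist EC50 with and without test compound. Mean ± SE of at least three experiments.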

[12] = target: T3, Delta-type opioid receptor; experiment: Intrinsic activity at human delta opioid receptor expressed in CHO cells by [35S]GTPgammaS binding assay; assay type: functional, cell-based

T1 sequence (P41145 whole entry): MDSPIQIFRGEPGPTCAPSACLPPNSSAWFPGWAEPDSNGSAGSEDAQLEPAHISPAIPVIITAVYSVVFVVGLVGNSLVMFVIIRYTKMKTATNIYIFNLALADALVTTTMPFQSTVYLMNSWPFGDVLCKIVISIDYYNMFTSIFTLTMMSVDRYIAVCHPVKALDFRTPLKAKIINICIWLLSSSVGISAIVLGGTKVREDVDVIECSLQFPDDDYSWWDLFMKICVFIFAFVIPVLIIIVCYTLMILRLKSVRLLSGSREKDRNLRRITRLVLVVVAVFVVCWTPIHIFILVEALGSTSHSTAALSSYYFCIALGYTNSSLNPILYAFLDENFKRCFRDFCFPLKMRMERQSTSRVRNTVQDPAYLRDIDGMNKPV
T3 sequence (P41143 whole entry): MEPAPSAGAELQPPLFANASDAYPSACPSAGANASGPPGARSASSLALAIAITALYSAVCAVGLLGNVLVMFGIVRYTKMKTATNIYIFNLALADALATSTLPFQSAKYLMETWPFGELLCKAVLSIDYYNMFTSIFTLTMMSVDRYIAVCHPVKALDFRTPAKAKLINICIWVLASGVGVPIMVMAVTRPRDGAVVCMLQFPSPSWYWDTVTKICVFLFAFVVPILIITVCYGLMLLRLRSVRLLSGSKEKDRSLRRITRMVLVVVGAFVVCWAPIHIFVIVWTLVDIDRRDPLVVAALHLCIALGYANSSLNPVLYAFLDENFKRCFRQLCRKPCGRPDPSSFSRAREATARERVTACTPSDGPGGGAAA
T2 sequence (P35372 whole entry): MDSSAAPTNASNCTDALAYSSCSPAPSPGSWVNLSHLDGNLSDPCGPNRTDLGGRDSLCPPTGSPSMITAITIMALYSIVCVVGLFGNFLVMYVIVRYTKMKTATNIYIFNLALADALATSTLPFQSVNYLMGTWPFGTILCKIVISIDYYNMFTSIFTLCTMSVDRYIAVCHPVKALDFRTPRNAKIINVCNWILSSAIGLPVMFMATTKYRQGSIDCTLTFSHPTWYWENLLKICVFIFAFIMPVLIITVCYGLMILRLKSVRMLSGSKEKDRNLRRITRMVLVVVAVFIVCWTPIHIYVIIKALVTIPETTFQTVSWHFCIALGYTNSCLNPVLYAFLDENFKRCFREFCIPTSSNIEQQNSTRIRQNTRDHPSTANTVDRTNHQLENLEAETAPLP

SMILES | Ki [1] [nM] | Ki (Mu-type opioid receptor [2]) [nM] | Emax (Mu-type opioid receptor [3]) [%] | EC50 (Mu-type opioid receptor [4]) [nM] | Ki [5] [nM] | Emax [6] [%] | EC50 [7] [nM] | Emax [8] [%] | EC50 [9] [nM] | Agonist potency [10] [nM] | Ke [11] [nM] | EC50 ([9]; cho) [nM] | EC50 (Mu-type opioid receptor [4]; cho) [nM] | Intrinsic activity [12] [µM]
C[C@@H]1CN(CCCc2ccccc2)[C@H]2C[C@H](NCC3CC3)C[C@]1(c1cccc(O)c1)C2 | 13.7 | 7.55 | 52 | 130 |  |  |  |  |  |  |  |  |  | 
C[C@@H]1CN(CCCc2ccccc2)[C@H]2C[C@H](N(C)CC3CC3)C[C@]1(c1cccc(O)c1)C2 | 0.92 | 0.43 | 109 | 2.7 | 9.04 | 38 | 40 | 24 | 10.3 |  |  |  |  | 
CCN[C@H]1C[C@H]2C[C@@](c3cccc(O)c3)(C1)[C@H](C)CN2CCCc1ccccc1 | 8.22 | 3.35 | 14 | 33 | 264 |  |  |  |  | > 5000 |  |  |  | 
CCCN[C@H]1C[C@H]2C[C@@](c3cccc(O)c3)(C1)[C@H](C)CN2CCCc1ccccc1 | 1.4 | 1.66 | 57 | 18 | 73.8 | 20.7 | 293 |  |  | > 5000 |  |  |  | 
C[C@H]1CN(CCCc2ccccc2)[C@@H]2C[C@@H](N)C[C@@]1(c1cccc(O)c1)C2 |  |  | 44 | 20.6 |  |  |  |  |  | > 5000 | 21.7 |  |  | 
C[C@@H]1CN(CCCc2ccccc2)[C@@H]2CCC[C@]1(c1cccc(O)c1)C2 | 7.79 | 1.61 |  |  | 161 |  |  |  |  |  |  |  |  | 
CN[C@H]1C[C@H]2C[C@@](c3cccc(O)c3)(C1)[C@H](C)CN2CCCc1ccccc1 | 20.9 | 0.371 | 105 | 15 | 36.2 |  |  | 101 | 14.8 |  |  |  |  | 
C[C@@H]1CN(CCCc2ccccc2)[C@H]2C[C@H](N)C[C@]1(c1cccc(O)c1)C2 |  |  | 74 |  |  |  |  | 101 |  |  | 10.1 | 7.5 | 19.5 | 
C[C@@H]1CN(CCCc2ccccc2)[C@H]2C[C@H](N(C)C)C[C@]1(c1cccc(O)c1)C2 | 9.9 | 0.28 | 104 | 6.5 | 18.4 |  |  | 55 | 38 |  |  |  |  | 
CCN(C)[C@H]1C[C@H]2C[C@@](c3cccc(O)c3)(C1)[C@H](C)CN2CCCc1ccccc1 |  |  | 94 | 60 |  |  |  |  |  | > 5000 |  |  |  | > 5
